Measured values published in ChEMBL document CHEMBL1772969, “Synthesis, structure-activity relationship, and antimalarial activity of ureas and thioureas of 15-membered azalides” (J Med Chem, 2011).
≈ marks a conversion by molar mass, not a printed value. Calls of active or inactive are those of the source. The rule behind the calls is not given here.

Legend:
[1] = Half life in mouse liver microsomes at 1 uM by LCMS analysis; assay type: ADME, Microsome
Summary of the method: (§1)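 Compound at 1 μM final with 0.5 mg/mL pooled human or mouse liver microsomes, 1.3 mM NADP, 3.3 mM MgCl₂, 0.1 M PBS pH 7.4. Reaction started with 1 U/mL G6PD, shaken at 37 °C. Aliquots quenched with cold acetonitrile at 0, 10, 20, 30 and 60 min and quantified by LCMS. t₁/₂ taken from log plot of total ion chromatogram area remaining.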

Plasmodium falciparum [2] = assay: Antimalarial activity against multidrug-resistant Plasmodium falciparum TM91C235 after 48 hrs by [3H]hypoxanthine incorporation assay; assay type: functional, organism-based
Summary of the method: (§2)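 [3H]hypoxanthine incorporation assay (Desjardins method, Milhous modification) with 48 h drug exposure. Compounds and controls were 2-fold diluted across 11 concentrations. IC50 was fitted by nonlinear logistic dose-response. Values are averaged where multiple results were generated, with relative errors usually <30%.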

[3] = Half life in Sprague-Dawley rat at 10 mg/kg, iv and 30 mg/kg, po; assay type: ADME, organism-based; conditions: in vivo
Summary of the method: (§3)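 Male Sprague-Dawley rats (250–300 g), crossover design. Dosed 10 mg/kg iv, then 2-day washout, then 30 mg/kg oral (free base equivalent), formulated in 1%/20% Encapsin (w/v) and saline. Blood sampled up to 24 h and analysed by LC-MS/MS. Clearance and terminal-phase Vd based on blood concentration.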

THP-1 = assay: Cytotoxicity against human THP1 cells after 1 to 4 hrs by MTS assay; assay type: cell-based
Summary of the method: (§4)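 HepG2 and THP-1 cells grown in RPMI 1640 with 10% FBS at 37 °C, 5% CO₂, and passaged twice weekly. Compounds applied as continuous exposure. Viability read by MTS reagent, 1–4 h incubation, absorbance at 490 nm; IC₅₀ derived.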

Plasmodium falciparum [4] = assay: Antimalarial activity against chloroquine/pyrimethamine-resistant Plasmodium falciparum W2 after 48 hrs by [3H]hypoxanthine incorporation assay; assay type: functional, organism-based; summary of the method: as §2
[5] = Oral bioavailability in Sprague-Dawley rat at 30 mg/kg; assay type: ADME, organism-based; conditions: in vivo; summary of the method: as §3
[6] = Apparent volume of distribution during terminal phase in Sprague-Dawley rat at 10 mg/kg, iv and 30 mg/kg, po; assay type: ADME, organism-based; conditions: in vivo, read-out: Vz/F; summary of the method: as §3
[7] = Blood clearance in Sprague-Dawley rat at 10 mg/kg, iv and 30 mg/kg, po; assay type: ADME, organism-based; conditions: whole blood; summary of the method: as §3
Plasmodium falciparum [8] = assay: Antimalarial activity against chloroquine-sensitive Plasmodium falciparum D6 after 48 hrs by [3H]hypoxanthine incorporation assay; assay type: functional, organism-based; summary of the method: as §2
Plasmodium berghei [9] = assay: Antiplasmodial activity against Plasmodium berghei KBG-173 infected in sc dosed mouse administered bid for 3 days; assay type: functional
Summary of the method: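 Male mice (24-30 g) were infected ip with 5 × 10⁶ P. berghei KBG-173-infected erythrocytes. Drug suspended in palm/peanut oil was given sc twice daily on days 3-5 post-infection at 160, 40 or 10 mg/kg per dose, 0.01 mL/g, in groups of 4-5. Blood films were taken day 6, then biweekly to day 31. Mice smear-negative on day 31 were counted cured. CD50 is the daily dose curing 50%.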

HepG2 = assay: Cytotoxicity against human HepG2 cells after 1 to 4 hrs by MTS assay; assay type: cell-based; summary of the method: as §4
Plasmodium berghei [10] = assay: Antiplasmodial activity against Plasmodium berghei KBG-173 infected in mouse assessed as mouse without parasitemia at 960 mg/kg, sc bid for 3 days measured on day 31; assay type: functional, organism-based; set-up: dose 960 mg/kg
Summary of the method: (§5)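 P. berghei KBG-173: 5 × 10⁶ infected erythrocytes injected intraperitoneally into male mice (24–30 g); parasitemia 1.0–3.7% by day 3. Oil suspension given subcutaneously twice daily at 160, 40 or 10 mg/kg on days 3–5 postinfection (totals 960/240/60 mg/kg); 4–5 mice per group. Blood films on day 6, then biweekly to day 31; film-negative on day 31 counted as cured.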

[11] = Half life in human liver microsomes at 1 uM by LCMS analysis; assay type: ADME, Microsome; summary of the method: as §1
Plasmodium berghei [12] = assay: Antiplasmodial activity against Plasmodium berghei KBG-173 infected in mouse assessed as mouse without parasitemia at 240 mg/kg, sc bid for 3 days measured on day 31; assay type: functional, organism-based; set-up: dose 240 mg/kg; summary of the method: as §5
Plasmodium berghei [13] = assay: Antiplasmodial activity against Plasmodium berghei KBG-173 infected in mouse assessed as mouse without parasitemia at 60 mg/kg, sc bid for 3 days measured on day 31; assay type: functional, organism-based; set-up: dose 60 mg/kg; summary of the method: as §5
Plasmodium falciparum [14] = assay: Antimalarial activity against Plasmodium falciparum after 68 hrs; assay type: functional, organism-based
Plasmodium falciparum [15] = assay: Ratio of compound IC50 to Azithromycin IC50 for Plasmodium falciparum; assay type: functional

SMILES	half-life at 1 µM [1] [h]	IC50 (Plasmodium falciparum [2]) [µM]	half-life [3] [h]	IC50 (THP-1) [µM]	IC50 (Plasmodium falciparum [4]) [µM]	bioavailability [5] [%]	Vd/F [6] [L/kg]	clearance [7] [mL/min/kg]	IC50 (Plasmodium falciparum [8]) [µM]	CD50 (Plasmodium berghei [9]) [mg/kg]	IC50 (HepG2) [µM]	Activity (Plasmodium berghei [10])	half-life at 1 µM [11] [h]	Activity (Plasmodium berghei [12])	Activity (Plasmodium berghei [13])	IC50 (Plasmodium falciparum [14]) [µg/mL]	Ratio IC50 (Plasmodium falciparum [15])
CC[C@H]1OC(=O)[C@H](C)[C@@H](O[C@H]2C[C@@](C)(OC)[C@@H](O)[C@H](C)O2)[C@H](C)[C@@H](O[C@@H]2O[C@H](C)C[C@H](N(C)C)[C@H]2O)[C@](C)(O)C[C@@H](C)CN(CCCN(CCC#N)C(=O)Nc2ccc(Cl)cc2Cl)[C@H](C)[C@@H](O)[C@]1(C)O	> 2	0.123	41.5	15	0.199	18.4	23.3	7.7	0.229	420	22	Active	> 2				
CC[C@H]1OC(=O)[C@H](C)[C@@H](O[C@H]2C[C@@](C)(OC)[C@@H](O)[C@H](C)O2)[C@H](C)[C@@H](O[C@@H]2O[C@H](C)C[C@H](N(C)C)[C@H]2O)[C@](C)(O)C[C@@H](C)CN(CCCNC(=O)NC(C)c2cccc3ccccc23)[C@H](C)[C@@H](O)[C@]1(C)O (stereo partly specified)	> 2	0.107		46	0.106				0.292	397.5	> 50	Active	> 2	inactive			
CC[C@H]1OC(=O)[C@H](C)[C@@H](O[C@H]2C[C@@](C)(OC)[C@@H](O)[C@H](C)O2)[C@H](C)[C@@H](O[C@@H]2O[C@H](C)C[C@H](N(C)C)[C@H]2O)[C@](C)(O)C[C@@H](C)CN(CCCNC(=S)NCCc2ccccc2)[C@H](C)[C@@H](O)[C@]1(C)O	> 2	0.2		23	0.167				0.215	780	47		> 2		inactive		
CC[C@H]1OC(=O)[C@H](C)[C@@H](O[C@H]2C[C@@](C)(OC)[C@@H](O)[C@H](C)O2)[C@H](C)[C@@H](O[C@@H]2O[C@H](C)C[C@H](N(C)C)[C@H]2O)[C@](C)(O)C[C@@H](C)CN(CCCN(CCC#N)C(=S)NCCCc2ccccc2)[C@H](C)[C@@H](O)[C@]1(C)O	> 2	0.062	15.2	5	0.088	21	31.7	24.5	0.179	800	9		> 2	inactive	inactive		
CC[C@H]1OC(=O)[C@H](C)[C@@H](O[C@H]2C[C@@](C)(OC)[C@@H](O)[C@H](C)O2)[C@H](C)[C@@H](O[C@@H]2O[C@H](C)C[C@H](N(C)C)[C@H]2O)[C@](C)(O)C[C@@H](C)CN(C)[C@H](C)[C@@H](O)[C@]1(C)O [AZITHROMYCIN]	> 2	2.11	24	> 50	2.29	33	20	11	1.04	50	> 50	Active	> 2	Active		0.5 (≈ 0.668 µM)	88
CC[C@H]1OC(=O)[C@H](C)[C@@H](O[C@H]2C[C@@](C)(OC)[C@@H](O)[C@H](C)O2)[C@H](C)[C@@H](O[C@@H]2O[C@H](C)C[C@H](N(C)C)[C@H]2O)[C@](C)(O)C[C@@H](C)CN(CCCNC(=S)NCCCc2ccccc2)[C@H](C)[C@@H](O)[C@]1(C)O	> 2	0.082	13.4	15	0.085	1.3	2.6	2.3	0.107	780	22		> 2		inactive		
CC[C@H]1OC(=O)[C@H](C)[C@@H](O[C@H]2C[C@@](C)(OC)[C@@H](O)[C@H](C)O2)[C@H](C)[C@@H](O[C@@H]2O[C@H](C)C[C@H](N(C)C)[C@H]2O)[C@](C)(O)C[C@@H](C)CN(CCCN(CCC#N)C(=O)NC(C)c2cccc3ccccc23)[C@H](C)[C@@H](O)[C@]1(C)O (stereo partly specified)	> 2	0.097		40	0.136				0.2	510	48		> 2	inactive			
CC[C@H]1OC(=O)[C@H](C)[C@@H](O[C@H]2C[C@@](C)(OC)[C@@H](O)[C@H](C)O2)[C@H](C)[C@@H](O[C@@H]2O[C@H](C)C[C@H](N(C)C)[C@H]2O)[C@](C)(O)C[C@@H](C)CN(CCCNC(=S)NCc2ccccc2)[C@H](C)[C@@H](O)[C@]1(C)O	> 2	0.156	30	47	0.121	3.4	10.4	4	0.257	285	> 50		> 2				
CC[C@H]1OC(=O)[C@H](C)[C@@H](O[C@H]2C[C@@](C)(OC)[C@@H](O)[C@H](C)O2)[C@H](C)[C@@H](O[C@@H]2O[C@H](C)C[C@H](N(C)C)[C@H]2O)[C@](C)(O)C[C@@H](C)CN(CCCNC(=O)Nc2ccc3ccccc3c2)[C@H](C)[C@@H](O)[C@]1(C)O	> 2	0.081		40	0.127				0.138	>960	48		> 2	inactive	inactive		
CC[C@H]1OC(=O)[C@H](C)[C@@H](O[C@H]2C[C@@](C)(OC)[C@@H](O)[C@H](C)O2)[C@H](C)[C@@H](O[C@@H]2O[C@H](C)C[C@H](N(C)C)[C@H]2O)[C@](C)(O)C[C@@H](C)CN(CCCN(CCC#N)C(=S)NCCc2ccccc2)[C@H](C)[C@@H](O)[C@]1(C)O	> 2	0.048		6	0.051				0.088	>960	13	inactive	1.72		inactive		
